Bioassay records from PubChem.
CHRM5 agonist: CHRM5 agonism in calcium assay | CHO-K1 hM5 cells, Fluo-8 calcium fluorescence; 0% DMSO wells, 100% maximal acetylcholine response | activation, % at 3 µM | 0.19% of 360,000 active | AID 624037 | P08912;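 active means activation above the run's mean over test compounds plus 3 SD, cut at about 23% in these data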;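 further: signal is peak over basal fluorescence ratio across the kinetic read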
Target sequence (P08912 whole entry, looked up): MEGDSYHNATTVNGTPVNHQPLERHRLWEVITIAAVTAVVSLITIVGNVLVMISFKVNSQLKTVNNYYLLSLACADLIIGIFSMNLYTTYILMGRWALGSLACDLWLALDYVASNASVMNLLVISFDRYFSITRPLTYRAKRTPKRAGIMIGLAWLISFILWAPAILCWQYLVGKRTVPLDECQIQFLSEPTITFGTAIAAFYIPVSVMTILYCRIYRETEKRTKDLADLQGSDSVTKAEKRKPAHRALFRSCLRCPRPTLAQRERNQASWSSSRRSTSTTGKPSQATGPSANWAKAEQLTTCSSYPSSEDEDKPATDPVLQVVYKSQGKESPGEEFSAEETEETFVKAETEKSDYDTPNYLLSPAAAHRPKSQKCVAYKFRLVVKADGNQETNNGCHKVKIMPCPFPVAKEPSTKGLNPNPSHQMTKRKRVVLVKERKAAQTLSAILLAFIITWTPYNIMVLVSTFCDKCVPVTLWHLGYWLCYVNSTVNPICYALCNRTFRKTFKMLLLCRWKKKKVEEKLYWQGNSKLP
CHRM5 antagonist: antagonists of human muscarinic M5 receptor (CHRM5); CHO-hM5 cells, Fluo-8 calcium fluorescence, ACh EC80; inhibition, % at 3 µM; 0.59% of 360,000 active; AID 624040;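 active means inhibition above a per-plate cutoff, the mean of that plate's test compounds plus 3 SD, cut at about 27% in these data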;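 further: 0% = acetylcholine EC80 with DMSO and 100% = DMSO without agonist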
M1 antag: human CHRM1 antagonism. 1.3% of 360,000 active. inhibition, % at 3 µM. CHO-K1 hM1, Fluo-8 calcium fluorescence, ACh EC80 antagonist. P11229;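 active means percent inhibition above its own plate's cutoff, namely the mean of that plate's compound wells plus 3 SD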;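 further: peak over basal fluorescence ratio during 140 s after agonist addition; 0% = ACh EC80 plus DMSO and 100% = DMSO alone without agonist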
M1 PAM: human CHRM1 positive allosteric modulation; AID 588819; activation, % at 3 µM; 0.088% of 360,000 active; CHO-K1 hM1, Fluo-8 calcium fluorescence, ACh EC20; 0% = ACh EC20, 100% = maximal ACh; P11229; in the data active means activation above about 19%, passing the limit was not always enough
M1 ag: human M1 muscarinic receptor agonism. activation, % at 3 µM. AID 588814. P11229. 0.33% of 360,000 active. CHO-K1 hM1, Fluo-8 calcium fluorescence, agonist mode; 0% DMSO, 100% acetylcholine EC100;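 active means activation above the run's mean compound activation plus 3 SD, cut at about 16% in these data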;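 further: peak over basal fluorescence ratio within a 140 s kinetic read after compound addition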
CHRM5 PAM: positive allosteric modulators of human muscarinic M5 receptor; P08912; CHO-K1 hM5, Fluo-8 calcium, ACh EC20 PAM; 0% = ACh EC20, 100% = ACh EC100; activation, % at 3 µM; 0.3% of 360,000 active; AID 624038;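 active means activation above the run cutoff, the mean activation of all test compounds plus 3 SD, cut at about 18% in these data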
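system = human M5 receptor in CHO-K1 cells | reagent = EC20 acetylcholine as agonist stimulus | compound dosing = single-point, 3 µM nominal | incubation = Fluo-8 loading 80 min at 37 °C plus 30 min room temperature | detection = Fluo-8 calcium dye fluorescence, kinetic read | benchmarks = low control EC20 acetylcholine (0%), high control EC100 acetylcholine (100%)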
The depositor's hits bear a star; . = no result shown. Only some compounds are listed: those with a hit (about 2.2% of all), similar ones and a draw of the others.

SMILES	CHRM5 agonist	CHRM5 antagonist	M1 antag	M1 PAM	M1 ag	CHRM5 PAM
CC(=O)c1ccc(N2CCN(C3CCC(C(C)(C)C)CC3)CC2)cc1 (stereo unspecified)	-22	17	39*	-22	-11	-15
Cc1ccc(OCCCCN2CCC(C)CC2)cc1	-10	6	4	-7	-10	-1
COc1ccc(C(=O)Nc2cccc(S(=O)(=O)N3CCCC3)c2)cc1S(=O)(=O)N1CCOCC1	-12	25	43*	-24	-7	-15
CCCCNC(=O)c1sc(=S)n2c1[nH]c(=O)c1ccc(C(=O)NCCc3ccc(OC)c(OC)c3)cc12	2	-27	-4	23	6	25*
Cc1ccc(S(=O)(=O)N2CCSC2)cc1C	-4	-2	0	5	-7	0
CCCN(CCC)C(=O)CC(c1ccccc1)c1ccc(C)cc1O (stereo unspecified)	-4	4	1	-2	-10	-3
O=C(Nc1ccn(Cc2ccccc2F)n1)c1ccc(COc2ccc(Br)cc2)cc1	6	23	33*	-21	2	-11
O=C(Nc1nnc(-c2ccco2)o1)c1ccc(S(=O)(=O)N2CCCC2)cc1	0	-15	-4	9	-7	7
CCOc1ccc(-n2c(-c3ccc(OC)cc3)c[n+]3c2CCCCC3)cc1	-7	15	17	-11	-10	-4
COc1ccccc1CNc1nc(NCc2ccc3occc3c2)c2sccc2n1	2	43*	19	-10	0	-18
CCNC(=S)Nc1ccc(Cl)c([N+](=O)[O-])c1	8	10	36*	-13	2	-18
OC(CNC1Cc2ccccc2C1)c1ccccc1 (stereo unspecified)	-4	0	-3	3	16*	-3
CCOc1ccc(NC(=O)CN2C(=O)NC(C)(c3ccc(OC(F)F)cc3)C2=O)cc1 (stereo unspecified)	17	20	19	3	32*	2
COc1ccc(CC(=O)OCC(=O)Nc2ncc(Cl)c(C)c2Cl)cc1	1	8	0	9	1	-3
O=C(NCc1cccs1)c1cc(-c2ccc(O)cc2)on1	20	4	-16	4	17*	-4
COc1cccc(OC)c1OCCCCN1CCCC1	-5	1	-10	7	-4	-5
CCCn1cnnc1CNC(=O)[C@H]1O[C@@H](n2ccc(=O)[nH]c2=O)[C@H](O)[C@@H]1O	0	1	7	-6	-1	-7
COc1ccc(CCNC(=O)CSc2nnnn2-c2ccccc2)cc1	-3	33*	-16	0	-1	43*
CC(=O)C1=C(C)Nc2ncnn2C1c1ccc(F)cc1 (stereo unspecified)	-6	1	-29	13	0	2
COc1ccc(/C=C2\S/C(=N/S(=O)(=O)c3cccs3)NC2=O)cc1	0	8	5	3	-4	2
O=C1C2CCCCN2C(=O)N1CCCCN1CCN(c2cccc(Cl)c2)CC1 (stereo unspecified)	-4	3	-4	2	2	7
COc1ccc(-c2ccc3c(c2)S(=O)(=O)c2cccc(C(=O)N4CCN(c5ccccn5)CC4)c2C3=O)cc1OC	1	8	11	-10	-5	-5
Cc1ccc(C)c(S(=O)(=O)N2CCN(c3nc(-c4cccnc4)nc4ccccc34)CC2)c1	-1	8	27*	-12	-4	-38
Cc1cc2c(cc1C)-n1nnnc1C(N1CCN(c3ccccc3F)CC1)C(=O)N2 (stereo unspecified)	5	-10	.	.	.	3
